Hits are enriched below; roughly 1.7% of the tested compounds scored in any of these assays.
PLCb3 inh – blocks human PLC-beta3 enzyme activity; Q01970; Purified PLC-beta3, fluorogenic substrate, fluorescence; inhibition, % at 12.2 µM; 370,000 compounds, 0.18% hits;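 further: 0% = median of compound wells on plate and 100% = full blocker control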
Rpn11 inh – Rpn11 (human) deubiquitinase inhibition; human 26S proteasome, Ub4-pepOG fluorescence polarization; 20S core pre-blocked with epoxomicin; inhibition, % at 20 µM; 360,000 compounds, 0.59% hits; AID 588493;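 active means inhibition at 20 µM, scaled to each plate's controls, above about 33%, limit read from the data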
Target sequence (O00487 whole entry, looked up): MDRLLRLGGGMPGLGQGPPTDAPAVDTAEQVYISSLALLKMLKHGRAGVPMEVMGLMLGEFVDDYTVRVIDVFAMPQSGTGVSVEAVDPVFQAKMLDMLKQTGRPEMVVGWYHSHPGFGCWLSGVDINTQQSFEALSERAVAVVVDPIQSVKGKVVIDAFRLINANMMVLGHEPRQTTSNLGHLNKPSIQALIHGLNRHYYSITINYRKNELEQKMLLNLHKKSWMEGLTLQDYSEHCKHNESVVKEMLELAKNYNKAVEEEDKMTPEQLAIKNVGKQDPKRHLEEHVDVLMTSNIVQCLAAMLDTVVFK
PLC-gamma1 inh – blocks human PLC-gamma1 enzyme activity; purified PLC-gamma1, fluorogenic substrate, fluorescence; 370,000 compounds, 0.84% hits; inhibition, % at 12.2 µM; P19174; AID 720700; in the data active means inhibition above about 9.5%
UCH37 inh – human UCH37 deubiquitinating enzyme inhibition; Q9Y5K5; purified proteasome/UCH37, Ub-AMC cleavage fluorescence; inhibition, % (no concentration beside the values); 330,000 compounds, 0.33% hits;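 active means mean inhibition over replicate wells above about 20%, limit read from the data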;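 further: 0% = compound-free wells with enzyme and 100% = wells lacking proteasome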
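Material: human UCH37 enzyme supplied as purified proteasome complex / Amount: 0.15 nM proteasome as dispensed / Buffer or medium: pH 7.4 Tris-HCl (50 mM) with ovalbumin, ATP-MgCl2, DTT / Times: preincubation 30 min, reaction 25 min, room temperature / Technique: AMC fluorescence from Ub-AMC cleavage, excitation 355 nm, emission 460 nm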
PLCg1 ctr – inhibits human PLC-gamma1 in PLC-beta3 counter-screen; shares compounds with PLC-gamma1 inh; purified PLC-gamma1, fluorogenic substrate, fluorescence; inhibition, % at 12.3 µM; 3,300 compounds, 3.1% hits; AID 743258; in the data active means inhibition above about 9.5%
PLCbeta3 conf – confirmation of human PLC-beta3 inhibitors; shares compounds with PLC-gamma1 inh; 3,300 compounds, 1% hits; inhibition, % at 12.3 µM; AID 743261; purified PLC-beta3, fluorogenic substrate fluorescence
Numbers without * were called inactive; · = no result given. Unless noted, no stated cut-off is given here; in the data, active means inhibition above about 11%; inactive means the rest.

SMILES	PLCb3 inh	Rpn11 inh	PLC-gamma1 inh	UCH37 inh	PLCg1 ctr	PLCbeta3 conf
Cc1cc(C)cc(OCC(=O)NN2C(=O)c3ccccc3C2=O)c1	-2	1	-3	1	·	·
CCOC(=O)N1CCN(C(=O)c2ccc(CS(=O)Cc3ccccc3Cl)o2)CC1 (stereo not drawn)	-6	-4	9.9*	2	-2	3
C=CCOc1ccc(/C(O)=C2/C(=O)C(=O)N(CCCN3CCOCC3)C2c2ccccc2)cc1 (stereo not drawn)	1	-1	11*	10	-4	-2
CON=CCC(=O)Nc1ccc(F)cc1F	·	·	·	2	·	·
Cc1ccc(C)c(SCC(=O)NCc2ccco2)c1	12*	-2	0	4	-8	-6
O=Cc1c[nH]c2ncccc12	-7	2	10*	-1	-5	-2
Nc1sc(-c2ccccc2)cc1C(=O)NN=Cc1ccc(Cl)cc1	·	·	·	-40	·	·
O=[N+]([O-])c1ccc(NN=Cc2cn(Cc3ccc(F)cc3)c3ccccc23)nc1	·	·	·	9	·	·
CN(C(=O)CS(=O)(=O)c1cccc(Cl)c1)c1ccccc1	3	-4	11*	-1	-3	-1
Cc1cccc(NCC(=O)N/N=C\c2cccn2C)c1	-6	-50	11*	·	-249	-1
CC1CCN(C2(O)C(=O)Nc3ccc([N+](=O)[O-])cc32)CC1 (stereo not drawn)	14*	-1	10*	15	-3	3
O=C1CC(c2ccccc2)Sc2ccccc2N1 (stereo not drawn)	0	-4	10*	-1	-8	-5
CCC(C)NC(=O)C1(O)c2ccccc2NC(=O)N1c1ccc(C)c(C)c1 (stereo not drawn)	7	-1	11*	2	-7	-19
CCOC(=O)N1CCN(C(=O)C[C@@H]2C(=O)N(Cc3ccc(OC)cc3)/C3=C/CCCCC[C@@]32C(=O)OCC)CC1	-4	·	1	·	·	·
Cc1ccc(N(Cc2ccccc2F)S(C)(=O)=O)c(C)c1	2	7	0	3	·	·
Nc1ncnc2c1ncn2[C@@H]1O[C@H](COP(=O)(O)OP(=O)(O)OP(=O)(O)O)[C@@H](O)[C@H]1O	1	-3	40*	1	54*	1
Cc1ccc([N+](=O)[O-])cc1C=NNc1nnnn1-c1ccccc1	·	·	·	1	·	·
O=C(COC(=O)c1ccc(S(=O)(=O)NCc2ccco2)cc1)Nc1ccccc1OC(F)F	12*	-5	5	1	-6	-1
CCOC(=O)c1cc(-c2csc(NN=Cc3ccccc3Cl)n2)on1	·	·	·	-76	·	·
O=C(O)CCCN1C(=O)C2C3CCC(C3)C2C1=O (stereo not drawn)	7	7	12*	·	-3	1
C=CCN=C1NC(c2cccc(Cl)c2)C(C(=O)OC)=C(C)N1Cc1cccc(C(F)(F)F)c1 (stereo not drawn)	12*	·	9	·	-11	-7
COC(=O)NN=Cc1cn(CCOc2cccc(OC)c2)c2ccccc12	·	·	·	5	·	·
CC(C)(C)c1ccccc1OCC(O)CN1CCN(c2ccccn2)CC1 (stereo not drawn)	-4	-9	12*	-1	0	-2
CCN(CC)c1ccc(C=NN2CCN(Cc3ccccc3Cl)CC2)c(O)c1	·	·	·	5	·	·
Cc1nc(SCc2nc3ccc(Cl)cc3[nH]2)c2oc3ccccc3c2n1	-35	32	-16	1	·	·
SMILES	PLCb3 inh	Rpn11 inh	PLC-gamma1 inh	UCH37 inh	PLCg1 ctr	PLCbeta3 conf
COc1ccc(CNc2nc(NCc3ccc(OC)cc3)c3[nH]cnc3n2)cc1	9	-3	12*	0	0	-2
O=C(CSc1nnc(CNC(=O)c2ccc(F)cc2)o1)NCC1CCCO1 (stereo not drawn)	-6	0	-1	1	·	·
CCOc1ccc(NC(=O)C2CCN(c3nnnn3-c3ccccc3)CC2)cc1	5	4	10*	1	-7	-3
COc1ccccc1NC(=O)Cn1c(=O)n(C)c(=O)c2sc3c(c21)COC(C)(C)C3	2	-11	13*	3	-5	1
Cc1oc(-c2cccc(F)c2)nc1CN1CCCCC1CCn1cccn1 (stereo not drawn)	1	8	-2	-1	·	·
O=C(NC1CCCC1)C(c1ccncc1)N(Cc1ccccc1F)C(=O)c1csnn1 (stereo not drawn)	-6	8	3	1	·	·
Cc1cccc(C)c1-n1c(C)cc(C=NNC(=O)c2ccncc2)c1C	·	·	·	9	·	·
CCCC=NNC(=O)c1[nH]c2c([N+](=O)[O-])cccc2c1C	·	·	·	2	·	·
COc1ccccc1C(=O)NC(=O)COC(=O)c1ccc([N+](=O)[O-])cc1	-5	1	3	1	·	·
Oc1ccc(/C=N/NC(=S)Nc2cccnc2)c(O)c1O	-4	2	12*	·	-5	-8
CCCCCC(=O)NN=Cc1ccco1	·	·	·	-3	·	·
Cc1ccc(C(=O)N2CCN(c3ccc([N+](=O)[O-])c(NCc4ccco4)c3)CC2)cc1	3	-3	9	6	·	·
CCCn1c(SCC(=O)N2CCc3ccccc32)nnc1-c1ccco1	3	0	6	-1	·	·
CCCC(=O)Nc1c(-c2ccccc2Cl)c(=O)c2ccccc2n1C	-1	-19	13*	0	-2	0
O=C(CSc1nncn1-c1ccccc1)Nc1ccc(N2CCOCC2)cc1	1	4	9.8*	4	-4	-2
Cc1[nH]c(=O)c(C#N)c(C)c1CSc1ncccn1	6	-3	12*	-1	-6	0
COc1ccc([N+](=O)[O-])cc1NC(=O)CC1SC(=Nc2cccc(C)c2C)N(N=Cc2cccc(OC)c2OC)C1=O (stereo not drawn)	·	·	·	4	·	·
Cn1cc([N+](=O)[O-])c(C(=O)NN=Cc2c[nH]c3ccccc23)n1	·	·	·	8	·	·
O=C(Nc1cccc([N+](=O)[O-])c1)Nc1ccc2c(c1)OCCO2	-1	1	10*	6	1	3
CC(=NNC(=O)c1sccc1-n1cccc1)c1cccs1	·	·	·	-12	·	·
COc1ccc(CC2CCOC2=O)cc1 (stereo not drawn)	3	-2	10*	4	-7	-1
Cc1nn(Cc2ccccc2)c(C)c1/C=N/NC(=O)CNc1cccc(C(F)(F)F)c1	0	-1	9.6*	·	-11	-5
O=C(Nc1nnc([C@H]2C[C@H](O)[C@@H](CO)O2)s1)NC(c1ccccc1)c1ccccc1	3	1	12*	·	-8	-4
CC(C)(C)c1cc(CCC(=O)NCCc2ccccn2)cc(C(C)(C)C)c1O	-2	4	-1	3	·	·
COc1ccccc1CC(NC(C)=O)C(=O)NC1CCN(C(=O)Nc2ccc(F)cc2)CC1 (stereo not drawn)	-9	8	11*	·	-5	-1
CCCCOc1ccc(CSc2nnc(C)n2N)cc1[N+](=O)[O-]	-2	3	0	7	·	·
CN(C)c1nc(Oc2ccc(=O)n(-c3ccccc3)n2)nc(N2CCOCC2)n1	-2	3	13*	7	-6	0
C/C(O)=C/c1nc2ccccc2oc1=O	·	·	·	3	·	·
